Reference: ChEMBL document CHEMBL1142492 (J Med Chem, 2008)

Tests used:
[1] = tested on: Epidermal growth factor receptor (Homo sapiens), P00533 [L861Q]; assay: Inhibition of EGFR L861Q mutant at 3 uM; type: protein assay
In short: (§1)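 Single-concentration kinase panel scoring: each value is the percentage of enzyme activity remaining relative to a DMSO-only control. An activity statistically indistinct from DMSO control was scored "no hit".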

[2] = target: Mitogen-activated protein kinase 11 (Homo sapiens) (UniProt Q15759); assay: Inhibition of p38-beta at 3 uM
[3] = target: Serine/threonine-protein kinase 35 (Homo sapiens) (UniProt Q8TDR2); assay: Inhibition of STK35 at 3 uM
[4] = Half life in Sprague-Dawley rat at 1 mg/kg, iv; details: in vivo
[5] = target: D(4) dopamine receptor (Homo sapiens) (UniProt P21917); assay: Inhibition of human dopamine D4 receptor at 3 uM
In short: (§2)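 Counter-screen binding/enzyme panel at single 3 μM, n=2; results as percent inhibition. Species per target as listed (rat NMDA, GABAA sites; human receptors, transporters; rabbit ACE).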

[6] = target: Cyclin-dependent kinase-like 2 (Homo sapiens) (UniProt Q92772); assay: Inhibition of CDKL2 at 3 uM
[7] = target: Delta-type opioid receptor (Homo sapiens) (UniProt P41143); assay: Inhibition of human delta opioid receptor at 3 uM; in short: as §2
[8] = target: Death-associated protein kinase 3 (Homo sapiens) (UniProt O43293); assay: Inhibition of DAPK3 at 3 uM
[9] = target: Phosphatidylinositol 4-phosphate 5-kinase type-1 alpha (Homo sapiens) (UniProt Q99755); assay: Inhibition of PIP5K1A at 3 uM
[10] = target: Tyrosine-protein kinase receptor TYRO3 (Homo sapiens) (UniProt Q06418); assay: Inhibition of TYRO3 at 3 uM
[11] = target: Vascular endothelial growth factor receptor 2 (Homo sapiens) (UniProt P35968); assay: Inhibition of VEGFR2 at 3 uM
[12] = target: Mitogen-activated protein kinase 1 (Homo sapiens) (UniProt P28482); assay: Inhibition of ERK2 at 3 uM; in short: as §1
[13] = target: Histamine H3 receptor (Homo sapiens) (UniProt Q9Y5N1); assay: Inhibition of human histamine H3 receptor at 3 uM; in short: as §2
[14] = tested on: Tyrosine-protein kinase ABL1 (Homo sapiens), P00519 [F317L]; assay: Inhibition of ABL1 F317L mutant at 3 uM
[15] = target: Tyrosine-protein kinase TXK (Homo sapiens) (UniProt P42681); assay: Inhibition of TXK at 3 uM
[16] = organism: Rattus norvegicus; details: 3 uM
[17] = target: Myotonin-protein kinase (Homo sapiens) (UniProt Q09013); assay: Inhibition of DMPK at 3 uM
[18] = target: Tyrosine-protein kinase HCK (Homo sapiens) (UniProt P08631); assay: Inhibition of HCK at 3 uM
[19] = target: Serine/threonine-protein kinase MRCK alpha (Homo sapiens) (UniProt Q5VT25); details: 3 uM
[20] = target: Serine/threonine-protein kinase 33 (Homo sapiens) (UniProt Q9BYT3); assay: Inhibition of STK33 at 3 uM
[21] = target: Serine/threonine-protein kinase TNNI3K (Homo sapiens) (UniProt Q59H18); assay: Inhibition of TNNI3K at 3 uM
[22] = target: Calcium/calmodulin-dependent protein kinase type 1G (Homo sapiens) (UniProt Q96NX5); assay: Inhibition of CAMK1G at 3 uM
[23] = target: Cysteinyl leukotriene receptor 1 (Homo sapiens) (UniProt Q9Y271); assay: Inhibition of human CysLT1 receptor at 3 uM
[24] = target: Serine/threonine-protein kinase pim-3 (Homo sapiens) (UniProt Q86V86); assay: Inhibition of PIM3 at 3 uM
[25] = target: Dual specificity protein kinase CLK3 (Homo sapiens) (UniProt P49761); assay: Inhibition of CLK3 at 3 uM
[26] = organism: Rattus norvegicus; details: 3 uM; remark: listed apart in the source
[27] = target: MAP kinase-interacting serine/threonine-protein kinase 1 (Homo sapiens) (UniProt Q9BUB5); assay: Inhibition of MKNK1 at 3 uM
[28] = target: Alpha-1A adrenergic receptor (Rattus norvegicus) (UniProt P43140); assay: Inhibition of rat adrenergic alpha1A receptor at 3 uM
[29] = tested on: Mast/stem cell growth factor receptor Kit (Homo sapiens), P10721 [V559D]; assay: Inhibition of KIT V559D mutant at 3 uM
[30] = target: Phosphorylase b kinase gamma catalytic chain, liver/testis isoform (Homo sapiens) (UniProt P15735); assay: Inhibition of PHKG2 at 3 uM
[31] = target: Alpha-2A adrenergic receptor (Homo sapiens) (UniProt P08913); assay: Inhibition of human adrenergic alpha2A receptor at 3 uM
[32] = target: SRSF protein kinase 3 (Homo sapiens) (UniProt Q9UPE1); assay: Inhibition of SRPK3 at 3 uM
[33] = target: Aurora kinase B (Homo sapiens) (UniProt Q96GD4); assay: Inhibition of AURKB at 3 uM
[34] = target: Serine/threonine-protein kinase LATS2 (Homo sapiens) (UniProt Q9NRM7); assay: Inhibition of LATS2 at 3 uM
[35] = organism: Rattus norvegicus; details: 3 uM; remark: listed apart in the source
[36] = target: Androgen receptor (Rattus norvegicus) (UniProt P15207); assay: Inhibition of rat androgen receptor at 3 uM
[37] = target: Bone morphogenetic protein receptor type-2 (Homo sapiens) (UniProt Q13873); assay: Inhibition of BMPR2 at 3 uM
[38] = target: Mitogen-activated protein kinase 13 (Homo sapiens) (UniProt O15264); assay: Inhibition of p38-delta at 3 uM
[39] = target: Calcium/calmodulin-dependent protein kinase type II subunit gamma (Homo sapiens) (UniProt Q13555); assay: Inhibition of CAMK2G at 3 uM
[40] = target: Calcium/calmodulin-dependent protein kinase kinase 1 (Homo sapiens) (UniProt Q8N5S9); assay: Inhibition of CAMKK1 at 3 uM
[41] = organism: Rattus norvegicus; details: 3 uM; remark: listed apart in the source
[42] = target: Serine/threonine-protein kinase PAK 1 (Homo sapiens) (UniProt Q13153); assay: Inhibition of PAK1 at 3 uM
[43] = target: Dual specificity protein kinase CLK2 (Homo sapiens) (UniProt P49760); assay: Inhibition of CLK2 at 3 uM
[44] = target: MAP kinase-interacting serine/threonine-protein kinase 2 (Homo sapiens) (UniProt Q9HBH9); assay: Inhibition of MKNK2 at 3 uM
[45] = target: Cyclin-dependent kinase 14 (Homo sapiens) (UniProt O94921); assay: Inhibition of PFTK1 at 3 uM
[46] = target: cAMP-dependent protein kinase catalytic subunit beta (Homo sapiens) (UniProt P22694); assay: Inhibition of PKAC-beta at 3 uM
[47] = target: Muscarinic acetylcholine receptor M1 (Homo sapiens) (UniProt P11229); assay: Inhibition of human muscarinic M1 receptor at 3 uM; in short: as §2

Chain of Cyclin-dependent kinase 14 (Homo sapiens) (O94921 whole entry): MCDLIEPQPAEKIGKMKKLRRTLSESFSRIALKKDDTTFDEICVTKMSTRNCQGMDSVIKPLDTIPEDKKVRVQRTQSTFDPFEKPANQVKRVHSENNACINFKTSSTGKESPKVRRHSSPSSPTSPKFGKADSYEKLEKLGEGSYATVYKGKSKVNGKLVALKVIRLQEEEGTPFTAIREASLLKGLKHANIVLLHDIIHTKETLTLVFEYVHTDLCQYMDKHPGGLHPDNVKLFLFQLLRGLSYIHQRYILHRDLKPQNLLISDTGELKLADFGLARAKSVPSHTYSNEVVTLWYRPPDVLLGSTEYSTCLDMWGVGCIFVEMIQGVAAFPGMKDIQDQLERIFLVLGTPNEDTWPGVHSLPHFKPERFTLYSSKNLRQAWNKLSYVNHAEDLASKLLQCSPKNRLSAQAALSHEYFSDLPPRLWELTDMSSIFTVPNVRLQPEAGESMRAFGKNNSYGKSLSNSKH
Chain of Phosphorylase b kinase gamma catalytic chain, liver/testis isoform (Homo sapiens) (P15735 whole entry, canonical isoform): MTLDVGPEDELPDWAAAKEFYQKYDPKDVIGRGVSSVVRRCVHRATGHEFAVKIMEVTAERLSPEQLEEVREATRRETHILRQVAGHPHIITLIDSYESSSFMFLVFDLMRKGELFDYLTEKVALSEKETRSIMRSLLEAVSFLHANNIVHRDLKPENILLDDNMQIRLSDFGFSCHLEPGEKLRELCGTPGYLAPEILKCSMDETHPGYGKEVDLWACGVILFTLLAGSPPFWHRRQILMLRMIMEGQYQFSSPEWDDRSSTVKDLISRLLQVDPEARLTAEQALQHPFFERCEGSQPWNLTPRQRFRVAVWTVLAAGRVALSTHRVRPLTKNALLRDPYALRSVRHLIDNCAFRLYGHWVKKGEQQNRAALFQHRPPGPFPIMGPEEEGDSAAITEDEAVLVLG
Chain of Serine/threonine-protein kinase TNNI3K (Homo sapiens) (Q59H18 whole entry): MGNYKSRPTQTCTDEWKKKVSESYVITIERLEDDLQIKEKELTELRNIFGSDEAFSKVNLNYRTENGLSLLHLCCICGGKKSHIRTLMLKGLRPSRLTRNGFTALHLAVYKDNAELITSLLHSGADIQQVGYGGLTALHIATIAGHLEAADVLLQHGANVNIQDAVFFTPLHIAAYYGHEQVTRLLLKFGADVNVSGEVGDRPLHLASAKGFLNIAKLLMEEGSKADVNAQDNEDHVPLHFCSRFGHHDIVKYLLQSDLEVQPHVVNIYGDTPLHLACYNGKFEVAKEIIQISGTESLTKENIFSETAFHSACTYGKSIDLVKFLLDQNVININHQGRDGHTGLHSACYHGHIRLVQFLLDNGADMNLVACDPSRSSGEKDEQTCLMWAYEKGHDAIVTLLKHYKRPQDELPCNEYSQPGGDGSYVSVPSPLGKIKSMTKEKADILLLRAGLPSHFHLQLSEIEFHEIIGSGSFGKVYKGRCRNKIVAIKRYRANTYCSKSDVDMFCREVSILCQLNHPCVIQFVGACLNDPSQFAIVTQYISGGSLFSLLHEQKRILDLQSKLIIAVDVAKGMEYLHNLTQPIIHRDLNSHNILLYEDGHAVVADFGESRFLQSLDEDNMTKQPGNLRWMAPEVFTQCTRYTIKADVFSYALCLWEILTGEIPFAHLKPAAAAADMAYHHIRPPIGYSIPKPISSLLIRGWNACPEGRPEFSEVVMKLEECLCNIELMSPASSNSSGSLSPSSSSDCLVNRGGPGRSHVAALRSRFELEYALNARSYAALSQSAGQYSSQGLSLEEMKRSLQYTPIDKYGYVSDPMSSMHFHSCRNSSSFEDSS
Chain of MAP kinase-interacting serine/threonine-protein kinase 1 (Homo sapiens) (Q9BUB5 whole entry, looked up): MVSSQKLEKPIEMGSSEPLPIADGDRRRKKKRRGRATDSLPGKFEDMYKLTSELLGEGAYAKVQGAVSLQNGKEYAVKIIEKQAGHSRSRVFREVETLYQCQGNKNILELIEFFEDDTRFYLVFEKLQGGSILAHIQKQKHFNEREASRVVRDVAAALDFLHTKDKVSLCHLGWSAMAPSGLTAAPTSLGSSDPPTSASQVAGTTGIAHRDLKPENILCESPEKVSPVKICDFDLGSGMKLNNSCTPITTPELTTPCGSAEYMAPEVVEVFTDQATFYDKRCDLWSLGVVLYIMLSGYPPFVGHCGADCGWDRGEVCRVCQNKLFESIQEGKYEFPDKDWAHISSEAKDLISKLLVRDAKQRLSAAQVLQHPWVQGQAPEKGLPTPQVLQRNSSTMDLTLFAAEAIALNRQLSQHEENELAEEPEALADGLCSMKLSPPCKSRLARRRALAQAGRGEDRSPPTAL
Chain of Cysteinyl leukotriene receptor 1 (Homo sapiens) (Q9Y271 whole entry): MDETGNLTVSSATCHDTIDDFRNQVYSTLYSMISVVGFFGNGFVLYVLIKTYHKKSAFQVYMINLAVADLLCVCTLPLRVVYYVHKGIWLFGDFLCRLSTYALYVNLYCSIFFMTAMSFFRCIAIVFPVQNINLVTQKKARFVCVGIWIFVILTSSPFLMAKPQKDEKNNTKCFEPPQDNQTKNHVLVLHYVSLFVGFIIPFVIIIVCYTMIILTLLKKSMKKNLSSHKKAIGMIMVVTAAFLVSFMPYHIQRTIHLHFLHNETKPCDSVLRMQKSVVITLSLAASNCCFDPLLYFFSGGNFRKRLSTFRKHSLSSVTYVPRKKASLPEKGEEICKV
Chain of Mast/stem cell growth factor receptor Kit (Homo sapiens), P10721 [V559D] (P10721 whole entry V559D, canonical isoform): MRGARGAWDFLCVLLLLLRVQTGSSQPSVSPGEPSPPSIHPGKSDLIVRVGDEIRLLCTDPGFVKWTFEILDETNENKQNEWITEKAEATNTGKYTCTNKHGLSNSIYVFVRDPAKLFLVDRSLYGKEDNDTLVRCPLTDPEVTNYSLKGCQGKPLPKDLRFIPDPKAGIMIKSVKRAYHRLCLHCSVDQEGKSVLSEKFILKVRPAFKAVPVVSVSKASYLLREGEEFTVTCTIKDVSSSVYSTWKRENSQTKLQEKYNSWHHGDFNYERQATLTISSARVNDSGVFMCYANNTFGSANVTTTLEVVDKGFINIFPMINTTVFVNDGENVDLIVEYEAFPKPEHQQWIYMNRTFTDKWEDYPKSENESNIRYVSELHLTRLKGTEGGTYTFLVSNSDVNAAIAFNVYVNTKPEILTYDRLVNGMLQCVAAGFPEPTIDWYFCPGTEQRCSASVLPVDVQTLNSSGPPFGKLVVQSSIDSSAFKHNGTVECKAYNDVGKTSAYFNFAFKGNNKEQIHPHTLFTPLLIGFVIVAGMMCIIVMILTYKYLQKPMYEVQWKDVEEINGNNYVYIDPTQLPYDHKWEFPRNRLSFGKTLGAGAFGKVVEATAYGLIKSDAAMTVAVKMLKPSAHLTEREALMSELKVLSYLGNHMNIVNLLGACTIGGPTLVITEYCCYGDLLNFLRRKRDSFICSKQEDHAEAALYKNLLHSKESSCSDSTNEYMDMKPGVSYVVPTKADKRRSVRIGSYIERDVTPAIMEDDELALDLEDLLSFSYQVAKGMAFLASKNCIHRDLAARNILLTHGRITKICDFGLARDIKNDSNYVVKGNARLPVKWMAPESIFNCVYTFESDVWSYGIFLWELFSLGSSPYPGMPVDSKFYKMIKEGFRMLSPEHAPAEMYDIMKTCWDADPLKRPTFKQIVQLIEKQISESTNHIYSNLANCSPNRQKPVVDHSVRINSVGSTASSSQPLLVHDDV
Chain of Serine/threonine-protein kinase LATS2 (Homo sapiens) (Q9NRM7 whole entry): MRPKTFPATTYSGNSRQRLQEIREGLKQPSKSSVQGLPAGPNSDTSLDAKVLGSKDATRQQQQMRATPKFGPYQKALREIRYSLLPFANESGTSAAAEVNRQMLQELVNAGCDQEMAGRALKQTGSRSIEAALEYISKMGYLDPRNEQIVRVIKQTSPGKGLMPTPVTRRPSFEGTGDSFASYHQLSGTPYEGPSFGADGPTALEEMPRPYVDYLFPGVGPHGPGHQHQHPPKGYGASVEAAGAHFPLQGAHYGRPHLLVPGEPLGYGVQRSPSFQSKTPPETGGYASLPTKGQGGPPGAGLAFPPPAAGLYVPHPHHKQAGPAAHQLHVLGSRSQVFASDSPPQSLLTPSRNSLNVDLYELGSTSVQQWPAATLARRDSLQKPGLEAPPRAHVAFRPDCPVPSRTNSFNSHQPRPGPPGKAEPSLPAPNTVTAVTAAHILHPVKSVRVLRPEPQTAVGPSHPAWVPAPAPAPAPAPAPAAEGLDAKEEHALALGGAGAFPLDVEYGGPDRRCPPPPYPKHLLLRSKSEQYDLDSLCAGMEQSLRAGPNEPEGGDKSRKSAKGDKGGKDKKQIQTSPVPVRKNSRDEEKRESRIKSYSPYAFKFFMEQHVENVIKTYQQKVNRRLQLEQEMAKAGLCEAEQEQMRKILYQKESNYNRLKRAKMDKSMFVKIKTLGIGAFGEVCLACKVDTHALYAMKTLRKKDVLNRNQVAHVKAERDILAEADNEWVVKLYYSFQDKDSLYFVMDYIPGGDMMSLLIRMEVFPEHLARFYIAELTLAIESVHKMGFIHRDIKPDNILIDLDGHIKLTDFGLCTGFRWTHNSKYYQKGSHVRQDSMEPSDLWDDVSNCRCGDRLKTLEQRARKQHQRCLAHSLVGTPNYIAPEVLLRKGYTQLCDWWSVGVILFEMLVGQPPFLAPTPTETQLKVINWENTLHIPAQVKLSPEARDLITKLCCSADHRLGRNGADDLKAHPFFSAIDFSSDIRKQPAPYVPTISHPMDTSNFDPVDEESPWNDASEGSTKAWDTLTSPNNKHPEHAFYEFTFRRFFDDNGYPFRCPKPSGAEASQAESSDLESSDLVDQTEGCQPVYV
Chain of Mitogen-activated protein kinase 11 (Homo sapiens) (Q15759 whole entry): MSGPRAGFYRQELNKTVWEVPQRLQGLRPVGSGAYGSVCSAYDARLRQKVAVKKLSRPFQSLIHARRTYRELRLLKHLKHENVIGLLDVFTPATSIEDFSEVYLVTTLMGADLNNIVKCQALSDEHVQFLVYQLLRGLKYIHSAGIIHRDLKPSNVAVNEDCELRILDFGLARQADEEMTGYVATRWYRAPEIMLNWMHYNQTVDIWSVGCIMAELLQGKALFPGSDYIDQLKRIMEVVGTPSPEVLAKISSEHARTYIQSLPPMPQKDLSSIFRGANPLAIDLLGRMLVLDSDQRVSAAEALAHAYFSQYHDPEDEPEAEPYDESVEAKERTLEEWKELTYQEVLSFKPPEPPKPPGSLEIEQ

## CN(C)CCOc1cc(-c2cn[nH]c2)ccc1NC(=O)C1COc2ccccc2O1 (configuration not stated) [SR-3677]
[1]
  inhibition: < 10%
[2]
  inhibition: < 10%
[3]
  inhibition: < 10%
[4]
  half-life: 48 min
[5]
  inhibition: -2%
[6]
  inhibition: < 10%
[7]
  inhibition: -9%
[8]
  inhibition: < 10%
[9]
  inhibition: < 10%
[10]
  inhibition: < 10%
[11]
  inhibition: < 10%
[12]
  inhibition: < 10%
[13]
  inhibition: -2%
[14]
  inhibition: < 10%
[15]
  inhibition: < 10%
[16]
  inhibition: 24%
[17]
  inhibition: < 10%
[18]
  inhibition: < 10%
[19]
  inhibition: < 10%
[20]
  inhibition: < 10%
[21]
  inhibition: < 10%
[22]
  inhibition: < 10%
[23]
  inhibition: 0%
[24]
  inhibition: < 10%
[25]
  inhibition: < 10%
[26]
  inhibition: 0%
[27]
  inhibition: < 10%
[28]
  inhibition: 53%
[29]
  inhibition: < 10%
[30]
  inhibition: < 10%
[31]
  inhibition: 76%
[32]
  inhibition: < 10%
[33]
  inhibition: < 10%
[34]
  inhibition: 88%
[35]
  inhibition: -1%
[36]
  inhibition: 10%
[37]
  inhibition: < 10%
[38]
  inhibition: < 10%
[39]
  inhibition: < 10%
[40]
  inhibition: < 10%
[41]
  inhibition: 14%
[42]
  inhibition: < 10%
[43]
  inhibition: 70%
[44]
  inhibition: < 10%
[45]
  inhibition: < 10%
[46]
  inhibition: < 10%
[47]
  inhibition: 6%
